Data as given in ChEMBL document CHEMBL3407418, “Fragment-based drug discovery of 2-thiazolidinones as BRD4 inhibitors: 2. Structure-based optimization” (J Med Chem, 2015).

How the values were obtained:
[1] = biological target: Bromodomain-containing protein 4 (Homo sapiens, UniProt O60885); assay: Inhibition of BRD4(1) (unknown origin) incubated for 4 hrs by (+)-JQ1 fluorescent ligand based fluorescence anisotrophy
HT-29 = assay: Growth inhibition of human HT-29 cells after 72 hrs by SRB assay; format: functional, cell-based; settings: HT-29, 72 h
How it was run: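 HT-29 cells are grown in McCoy's 5A with 10% FBS at 37 °C, 5% CO2. DMSO stocks (0.01 mol/L) are diluted in normal saline just before use. Cells are treated in triplicate with gradient concentrations for 72 h at 37 °C.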

[2] = Growth inhibition of human MM1S cells after 72 hrs by CellTiter-Glo luminescent cell viability assay; settings: MM1.S
MV4-11 = assay: Growth inhibition of human MV4-11 cells after 72 hrs by CellTiter-Glo luminescent cell viability assay; settings: MV4-11, 72 h
[3] = Stability in human liver microsomes assessed as clearance at 1 uM pre-incubated for 5 mins followed by NADPH addition and measured after 5 to 30 mins post NADPH addition by LC/MS/MS method; format: ADME; settings: read-out: CLH
How it was run: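 Human liver microsomes (0.5 mg/mL) preincubated with 1 µM compound for 5 min at 37 °C in 0.1 M phosphate pH 7.4 with 1 mmol EDTA and 5 mmol MgCl2. Started with 1 mmol NADPH; sampled at 0, 5, 10 and 30 min. Quenched with equal volume of cold acetonitrile, vortexed, and centrifuged at 10,000 × g.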

CYP3A4 [4] = biological target: T1, CYP3A4 (Homo sapiens, UniProt P08684); assay: Inhibition of CYP3A4 in human liver microsomes at 10 uM using midazolam substrate preincubated for 5 mins before NADPH addition and measured after 20 mins post NADPH addition; format: ADME; settings: probe midazolam
T1 sequence (P08684 whole entry): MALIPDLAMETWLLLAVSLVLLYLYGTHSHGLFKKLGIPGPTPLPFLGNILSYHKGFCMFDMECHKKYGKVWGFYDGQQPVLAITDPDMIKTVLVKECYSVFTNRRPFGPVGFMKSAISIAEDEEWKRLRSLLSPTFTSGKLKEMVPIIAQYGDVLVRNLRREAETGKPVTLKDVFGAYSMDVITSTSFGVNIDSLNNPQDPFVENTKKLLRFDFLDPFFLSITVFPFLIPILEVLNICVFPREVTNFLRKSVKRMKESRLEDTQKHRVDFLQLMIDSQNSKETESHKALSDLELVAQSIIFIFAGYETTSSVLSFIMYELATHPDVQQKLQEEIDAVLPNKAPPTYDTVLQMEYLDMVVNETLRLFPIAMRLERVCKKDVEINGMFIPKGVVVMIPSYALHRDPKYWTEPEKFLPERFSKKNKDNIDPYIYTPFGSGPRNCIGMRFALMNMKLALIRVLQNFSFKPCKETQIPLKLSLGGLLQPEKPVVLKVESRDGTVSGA
How it was run: (§1)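 Human liver microsomes 0.2 mg/mL, 1 mmol NADPH, 100 mmol phosphate pH 7.4, probe cocktail (10 μM midazolam, 100 μM testosterone, 10 μM dextromethorphan, 20 μM diclofenac, 100 μM phenacetin, 100 μM mephenytoin), test compound 10 μM or PBS; organic solvent <1%. 5 min preincubation at 37 °C, NADPH-generating system start, 20 min reaction; inhibition from metabolite formation relative to PBS.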

CYP3A4 [5] = biological target: T1, CYP3A4; assay: Inhibition of CYP3A4 in human liver microsomes at 10 uM preincubated for 5 mins before NADPH addition and measured after 20 mins post NADPH addition; format: ADME
CYP2D6 = CYP2D6 (Homo sapiens, UniProt P10635); assay: Inhibition of CYP2D6 in human liver microsomes at 10 uM using dextromethorphan substrate preincubated for 5 mins before NADPH addition and measured after 20 mins post NADPH addition; format: ADME; settings: liver microsomes, probe dextromethorphan; how it was run: as §1
CYP2D6, sequence (P10635 whole entry): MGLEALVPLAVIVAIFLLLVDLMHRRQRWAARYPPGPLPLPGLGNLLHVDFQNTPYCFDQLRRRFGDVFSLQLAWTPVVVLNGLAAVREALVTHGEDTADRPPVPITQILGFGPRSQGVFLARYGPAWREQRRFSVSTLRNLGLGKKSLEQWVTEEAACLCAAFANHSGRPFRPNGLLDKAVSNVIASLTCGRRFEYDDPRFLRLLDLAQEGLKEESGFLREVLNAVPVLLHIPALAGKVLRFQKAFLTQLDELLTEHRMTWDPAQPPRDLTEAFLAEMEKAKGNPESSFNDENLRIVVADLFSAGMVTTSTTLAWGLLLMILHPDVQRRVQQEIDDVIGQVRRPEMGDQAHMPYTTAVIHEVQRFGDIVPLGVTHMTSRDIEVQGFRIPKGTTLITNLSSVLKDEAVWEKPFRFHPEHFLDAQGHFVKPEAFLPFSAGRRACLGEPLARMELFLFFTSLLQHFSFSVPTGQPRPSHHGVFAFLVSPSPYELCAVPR

CYP2C9 = CYP2C9 (Homo sapiens, UniProt P11712); assay: Inhibition of CYP2C9 in human liver microsomes at 10 uM using diclofenac substrate preincubated for 5 mins before NADPH addition and measured after 20 mins post NADPH addition; format: ADME; settings: liver microsomes, probe diclofenac; how it was run: as §1
CYP2C9, sequence (P11712 whole entry): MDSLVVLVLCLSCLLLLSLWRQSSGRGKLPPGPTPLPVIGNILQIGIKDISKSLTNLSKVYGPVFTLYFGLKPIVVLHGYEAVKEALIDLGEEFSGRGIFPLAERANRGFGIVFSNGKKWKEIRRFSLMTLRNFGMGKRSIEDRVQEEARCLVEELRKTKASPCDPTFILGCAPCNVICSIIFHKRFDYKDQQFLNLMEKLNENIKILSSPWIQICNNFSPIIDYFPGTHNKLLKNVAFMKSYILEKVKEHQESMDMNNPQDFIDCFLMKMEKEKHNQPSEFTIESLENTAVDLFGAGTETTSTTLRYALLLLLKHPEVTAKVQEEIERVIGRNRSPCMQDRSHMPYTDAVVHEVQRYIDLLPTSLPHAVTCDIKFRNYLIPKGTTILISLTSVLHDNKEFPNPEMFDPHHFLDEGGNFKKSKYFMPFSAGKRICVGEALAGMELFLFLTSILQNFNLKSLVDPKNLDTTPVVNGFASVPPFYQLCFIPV

CYP1A2 = biological target: T2, CYP1A2 (Homo sapiens, UniProt P05177); assay: Inhibition of CYP1A2 in human liver microsomes at 10 uM using phenacetin substrate preincubated for 5 mins before NADPH addition and measured after 20 mins post NADPH addition; format: ADME; settings: probe phenacetin; how it was run: as §1
T2 sequence (P05177 whole entry): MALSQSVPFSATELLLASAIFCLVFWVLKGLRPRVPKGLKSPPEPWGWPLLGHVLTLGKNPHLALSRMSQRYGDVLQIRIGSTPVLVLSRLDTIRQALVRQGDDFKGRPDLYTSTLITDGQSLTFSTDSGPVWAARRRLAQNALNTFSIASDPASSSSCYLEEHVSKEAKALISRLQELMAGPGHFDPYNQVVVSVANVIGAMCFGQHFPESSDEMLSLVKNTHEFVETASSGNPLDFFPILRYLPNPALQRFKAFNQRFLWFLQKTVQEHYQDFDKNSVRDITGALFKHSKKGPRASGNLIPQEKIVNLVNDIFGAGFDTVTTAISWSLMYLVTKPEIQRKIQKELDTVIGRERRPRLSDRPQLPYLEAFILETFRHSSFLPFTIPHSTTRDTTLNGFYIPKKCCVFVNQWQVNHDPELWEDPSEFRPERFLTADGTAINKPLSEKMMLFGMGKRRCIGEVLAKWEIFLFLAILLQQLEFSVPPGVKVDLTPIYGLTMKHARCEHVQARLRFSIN

CYP2C19 = CYP2C19 (Homo sapiens, UniProt P33261); assay: Inhibition of CYP2C19 in human liver microsomes at 10 uM using mephenytoin substrate preincubated for 5 mins before NADPH addition and measured after 20 mins post NADPH addition; format: ADME; settings: probe mephenytoin; how it was run: as §1
CYP2C19, sequence (P33261 whole entry): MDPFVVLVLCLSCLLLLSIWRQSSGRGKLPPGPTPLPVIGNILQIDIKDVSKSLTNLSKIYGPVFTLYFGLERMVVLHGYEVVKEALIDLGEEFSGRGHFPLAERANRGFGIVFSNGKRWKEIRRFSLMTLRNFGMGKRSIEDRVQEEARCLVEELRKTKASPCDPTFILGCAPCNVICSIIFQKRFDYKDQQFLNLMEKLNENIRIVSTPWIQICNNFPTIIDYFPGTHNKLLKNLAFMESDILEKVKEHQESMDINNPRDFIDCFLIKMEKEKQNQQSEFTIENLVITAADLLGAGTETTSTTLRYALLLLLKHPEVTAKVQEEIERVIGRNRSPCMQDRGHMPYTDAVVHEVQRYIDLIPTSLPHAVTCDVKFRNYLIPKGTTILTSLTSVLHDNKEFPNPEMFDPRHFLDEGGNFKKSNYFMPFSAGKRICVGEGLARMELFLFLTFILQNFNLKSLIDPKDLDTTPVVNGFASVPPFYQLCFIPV

Cytochrome P450 3A4 = Cytochrome P450 3A4 (Homo sapiens, UniProt P08684); assay: Time dependent inhibition of CYP3A4 in human liver microsomes at 10 uM using midazolam substrate preincubated for 5 mins before NADPH addition and measured after 20 mins post NADPH addition; format: ADME
Cytochrome P450 3A4, sequence (P08684 whole entry): as the sequence (P08684 whole entry) above

Cytochrome P450 2D6 = Cytochrome P450 2D6 (Homo sapiens, UniProt P10635); assay: Time dependent inhibition of CYP2D6 in human liver microsomes at 10 uM using dextromethorphan substrate preincubated for 5 mins before NADPH addition and measured after 20 mins post NADPH addition; format: ADME
Cytochrome P450 2D6, sequence (P10635 whole entry): as the sequence (P10635 whole entry) above

Cytochrome P450 2C9 = Cytochrome P450 2C9 (Homo sapiens, UniProt P11712); assay: Time dependent inhibition of CYP2C9 in human liver microsomes at 10 uM using diclofenac substrate preincubated for 5 mins before NADPH addition and measured after 20 mins post NADPH addition; format: ADME
Cytochrome P450 2C9, sequence (P11712 whole entry): as the sequence (P11712 whole entry) above

Cytochrome P450 1A2 = biological target: T3, Cytochrome P450 1A2 (Homo sapiens, UniProt P05177); assay: Time dependent inhibition of CYP1A2 in human liver microsomes at 10 uM using phenacetin substrate preincubated for 5 mins before NADPH addition and measured after 20 mins post NADPH addition; format: ADME
T3 sequence (P05177 whole entry): T2 sequence (P05177 whole entry)

Cytochrome P450 2C19 = Cytochrome P450 2C19 (Homo sapiens, UniProt P33261); assay: Time dependent inhibition of CYP2C19 in human liver microsomes at 10 uM using mephenytoin substrate preincubated for 5 mins before NADPH addition and measured after 20 mins post NADPH addition; format: ADME
Cytochrome P450 2C19, sequence (P33261 whole entry, the tested form may be a part): as the sequence (P33261 whole entry) above

[6] = biological target: T4, ATPase family AAA domain-containing protein 2 (Homo sapiens) (UniProt Q6PL18); assay: Binding affinity to ATAD2 (unknown origin) assessed as increase in protein melting temperature at 50 umol by real-time PCR system based thermal shift assay
T4 sequence (whole entry): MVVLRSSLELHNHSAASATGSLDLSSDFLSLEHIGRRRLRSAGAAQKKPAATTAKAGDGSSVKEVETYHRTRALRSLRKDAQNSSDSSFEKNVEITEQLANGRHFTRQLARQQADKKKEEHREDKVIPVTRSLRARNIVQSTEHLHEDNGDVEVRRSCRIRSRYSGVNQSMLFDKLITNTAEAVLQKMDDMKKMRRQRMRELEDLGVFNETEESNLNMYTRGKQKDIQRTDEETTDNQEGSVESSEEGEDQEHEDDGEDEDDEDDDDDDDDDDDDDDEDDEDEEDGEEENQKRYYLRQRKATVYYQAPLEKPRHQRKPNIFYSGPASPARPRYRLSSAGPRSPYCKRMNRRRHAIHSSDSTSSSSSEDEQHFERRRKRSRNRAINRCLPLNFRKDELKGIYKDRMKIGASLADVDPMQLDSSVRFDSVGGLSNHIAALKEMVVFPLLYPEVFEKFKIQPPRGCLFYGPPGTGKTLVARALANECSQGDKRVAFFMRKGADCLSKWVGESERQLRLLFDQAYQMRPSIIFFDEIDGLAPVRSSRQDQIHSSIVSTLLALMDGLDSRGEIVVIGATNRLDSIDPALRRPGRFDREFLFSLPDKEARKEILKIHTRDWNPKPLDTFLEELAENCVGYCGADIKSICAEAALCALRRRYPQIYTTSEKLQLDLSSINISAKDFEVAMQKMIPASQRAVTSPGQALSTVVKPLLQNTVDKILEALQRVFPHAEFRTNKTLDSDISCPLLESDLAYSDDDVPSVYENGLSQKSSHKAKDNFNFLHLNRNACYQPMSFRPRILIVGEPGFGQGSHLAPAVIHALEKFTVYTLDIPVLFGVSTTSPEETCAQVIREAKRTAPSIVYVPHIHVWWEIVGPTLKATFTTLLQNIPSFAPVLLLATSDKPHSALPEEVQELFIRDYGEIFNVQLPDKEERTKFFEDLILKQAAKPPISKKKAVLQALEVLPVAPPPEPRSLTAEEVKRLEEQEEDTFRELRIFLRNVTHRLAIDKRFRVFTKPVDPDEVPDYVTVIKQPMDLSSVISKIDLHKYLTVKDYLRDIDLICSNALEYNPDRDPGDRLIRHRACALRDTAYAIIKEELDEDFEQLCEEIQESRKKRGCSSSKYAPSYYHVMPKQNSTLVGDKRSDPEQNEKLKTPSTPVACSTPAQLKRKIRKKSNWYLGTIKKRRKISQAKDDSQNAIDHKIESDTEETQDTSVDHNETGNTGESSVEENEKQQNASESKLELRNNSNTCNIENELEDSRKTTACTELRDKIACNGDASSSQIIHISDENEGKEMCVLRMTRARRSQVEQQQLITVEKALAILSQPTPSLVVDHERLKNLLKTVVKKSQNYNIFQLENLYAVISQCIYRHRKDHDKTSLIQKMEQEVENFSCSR
How it was run: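 Bromodomain proteins in 10 mmol HEPES pH 7.5, 500 mmol NaCl at 75 μg/mL final; compound at 50 µmol final; SYPRO Orange probe at 1:1000. Four replicates per protein mixture. Melt curve read on a real-time PCR instrument, heating 25 °C to 99 °C at 1 °C/min under continuous fluorescence reading; binding taken as the rise in protein melting temperature.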

CCCC(=O)Nc1cc(-c2csc(=O)[nH]2)cc(S(=O)(=O)NC2CCCC2)c1C
IC50 [1]: 0.93 µM
IC50 (HT-29): 23.5 µM

Nc1cc(-c2csc(=O)[nH]2)cc(S(=O)(=O)NC2CCCC2)c1
IC50 [1]: 0.46 µM
IC50 (HT-29): 6.15 µM
IC50 [2]: 3.58 µM
IC50 (MV4-11): 0.689 µM

O=c1[nH]c(-c2cccc(S(=O)(=O)NCc3ccccc3)c2)cs1
IC50 [1]: > 10 µM

O=C(Nc1cc(-c2csc(=O)[nH]2)cc(S(=O)(=O)NC2CCCC2)c1)c1cccs1
IC50 [1]: 0.11 µM
IC50 (HT-29): 25.2 µM
microsomal CLint at 1 µM [3]: 64 µL/min/mg
inhibition at 20 min, 10 µM (CYP3A4 [4]): 17%
inhibition at 20 min, 10 µM (CYP3A4 [5]): 34%
inhibition at 20 min, 10 µM (CYP2D6): 44%
inhibition at 20 min, 10 µM (CYP2C9): 57%
inhibition at 20 min, 10 µM (CYP1A2): 45%
inhibition at 20 min, 10 µM (CYP2C19): 46%
TDI (Cytochrome P450 3A4): Not Active
TDI (Cytochrome P450 2D6): Not Active
TDI (Cytochrome P450 2C9): Not Active
TDI (Cytochrome P450 1A2): Not Active
TDI (Cytochrome P450 2C19): Not Active
IC50 [2]: 3.31 µM
IC50 (MV4-11): 0.272 µM

O=c1[nH]c(-c2cccc(S(=O)(=O)NCC3CCCO3)c2)cs1 (stereo unspecified)
IC50 [1]: 9.31 µM

O=c1[nH]c(-c2cccc(S(=O)(=O)NC3CCCCC3)c2)cs1
IC50 [1]: 2.06 µM

Cc1c(NC(=O)C2CC2)cc(-c2csc(=O)[nH]2)cc1S(=O)(=O)NC1CCCC1
IC50 [1]: 0.22 µM
IC50 (HT-29): 28.5 µM
IC50 [2]: 1.76 µM
IC50 (MV4-11): 0.45 µM

CCCC(=O)Nc1cc(-c2csc(=O)[nH]2)cc(S(=O)(=O)NC2CCCC2)c1
IC50 [1]: 0.17 µM
IC50 (HT-29): 13.9 µM
IC50 [2]: 2.53 µM
IC50 (MV4-11): 0.791 µM

O=c1[nH]c(-c2ccc(F)c(S(=O)(=O)NC3CCCC3)c2)cs1
IC50 [1]: 0.5 µM
IC50 (HT-29): 35.2 µM

O=C(Nc1ccc(-c2csc(=O)[nH]2)cc1S(=O)(=O)NC1CCCC1)C1CC1
IC50 [1]: 0.8 µM
IC50 (HT-29): 13 µM

O=c1[nH]c(-c2cccc(S(=O)(=O)Nc3ccon3)c2)cs1
IC50 [1]: 7.34 µM

Cc1sc2c(c1C)C(c1ccc(Cl)cc1)=N[C@@H](CC(=O)OC(C)(C)C)c1nnc(C)n1-2
IC50 (HT-29): 0.104 µM
ΔTm [6]: 1.04 °C
microsomal CLint at 1 µM [3]: 78 µL/min/mg
inhibition at 20 min, 10 µM (CYP3A4 [4]): 30%
inhibition at 20 min, 10 µM (CYP3A4 [5]): 28%
inhibition at 20 min, 10 µM (CYP2D6): 2%
inhibition at 20 min, 10 µM (CYP2C9): 18%
inhibition at 20 min, 10 µM (CYP1A2): 2%
inhibition at 20 min, 10 µM (CYP2C19): 18%
TDI (Cytochrome P450 2C9): Active
TDI (Cytochrome P450 2C19): Active
IC50 [2]: 0.109 µM
IC50 (MV4-11): 0.023 µM
